Screens deposited in PubChem BioAssay by several laboratories.
Scp-1 inhibitor = Scp-1 (human) phosphatase inhibition | Recombinant Scp1, phosphopeptide, malachite green phosphate absorbance | Q9GZU7 | hit rate 0.88% among 340,000 | inhibition, % at 20 µM | AID 493091;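 active = inhibition above about 50% at 20 µM, limit read from the data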
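assay system = SCP-1 phosphatase catalytic domain, residues 76-261 | buffer or medium = 50 mM Tris acetate pH 5.5, 0.005% Tween-20, 10 mM MgCl2 | incubation = enzyme reaction 45 min at room temperature, colour 5 min, stabilisation 30 min | signal = Phosphate-binding colour reagent, absorbance read at 630 nm | measure = % inhibition at 20 µM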
LMPTP block = blocks human LMPTP phosphatase; recombinant LMPTP-A, OMFP fluorogenic substrate, fluorescence intensity; inhibition, % at 20 µM; hit rate 0.22% among 360,000; AID 651560;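 active = compounds that cut the enzyme signal by at least half of the control window in the single-dose screen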
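Test system: LMPTP-A phosphatase enzyme. Amount: LMPTP-A at 0.625 nM final in the reaction. Reagent: OMFP substrate, 400 µM final. Times: 50 min at room temperature. Signal: endpoint fluorescence intensity from OMFP dephosphorylation. Read-out basis: % inhibition. Benchmarks: no-enzyme and uninhibited controls.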
STEP inh = blocks human striatal-enriched tyrosine phosphatase. P54829. recombinant STEP, OMFP fluorogenic substrate, fluorescence. inhibition, % at 20 µM. hit rate 0.25% among 360,000. AID 588621;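 active = inhibition at 20 µM, scaled per plate between control wells, above about 37%, limit read from the data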
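System: isolated STEP enzyme; schedule: 20 min enzyme reaction at room temperature, protected from light; medium: Bis-Tris buffer pH 6.0, 2.5 mM DTT, 0.005% Tween 20; signal: fluorescence, 480/540 nm; dosing: single compound dose of 20 µM, 1% DMSO final; also added: OMFP substrate, 25 µM final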
DNMT1 block = DNMT1 (human) enzyme inhibition | P26358 | hit rate 0.83% among 360,000 | inhibition (reported as % activation of signal), % at 10 µM | AID 588458 | DNMT1 molecular beacon, Hinp1I cleavage, fluorescence; in the data active = inhibition above about 50%
GRK2 aptamer HTS = blocks RNA aptamer binding to human GRK2; P25098; bead flow cytometry, FAM-aptamer displacement from GRK2; inhibition of aptamer binding, % at 10 µM; hit rate 0.59% among 330,000;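 active = inhibition of aptamer binding above 40%, roughly 3 SD of noise, on plates passing a quality check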;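 note: median bead fluorescence of bound FAM aptamer so fluorescent compounds give negative values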
Target sequence (P25098 whole entry, looked up): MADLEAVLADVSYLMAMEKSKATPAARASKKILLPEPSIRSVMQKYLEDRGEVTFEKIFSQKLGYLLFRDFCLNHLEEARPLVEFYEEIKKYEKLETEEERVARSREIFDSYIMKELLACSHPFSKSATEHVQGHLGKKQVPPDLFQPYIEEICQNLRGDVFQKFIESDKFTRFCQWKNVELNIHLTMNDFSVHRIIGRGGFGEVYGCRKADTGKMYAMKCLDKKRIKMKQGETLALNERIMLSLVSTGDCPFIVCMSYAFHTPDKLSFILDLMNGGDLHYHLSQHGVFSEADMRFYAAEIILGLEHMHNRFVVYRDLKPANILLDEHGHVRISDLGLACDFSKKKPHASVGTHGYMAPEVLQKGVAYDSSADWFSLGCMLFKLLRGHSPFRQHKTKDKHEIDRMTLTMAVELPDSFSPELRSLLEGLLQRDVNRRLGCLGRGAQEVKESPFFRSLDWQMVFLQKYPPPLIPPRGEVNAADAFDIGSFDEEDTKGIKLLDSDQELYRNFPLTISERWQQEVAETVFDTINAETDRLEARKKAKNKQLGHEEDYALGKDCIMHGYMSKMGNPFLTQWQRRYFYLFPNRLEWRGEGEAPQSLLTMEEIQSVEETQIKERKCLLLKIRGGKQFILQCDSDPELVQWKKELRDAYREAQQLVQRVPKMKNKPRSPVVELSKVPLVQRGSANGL
SUMO1 PPI mod = modulators of human SUMO1-mediated protein-protein interactions. P63165. SUMO1 binding to a labelled peptide, TR-FRET, 1 h. inhibition, % at 20 µM. hit rate 0.33% among 360,000. AID 602429; in the data active = inhibition above about 37%
Each line names hits and unclear results; the compound was inactive in the other large screens. An excerpt weighted towards active compounds, which were near 2.1% of everything screened.

Cc1ccc(CNCC(=O)Nc2cccc(S(=O)(=O)NC3=NCCCCC3)c2)cc1	none
Cc1ccc(/C=C2\C(=O)Nc3ccccc32)o1	none
COc1ccc(NC(=O)Nc2ccccc2OC)cc1	none
CCOC(=O)C1CCN(C(=O)Nc2ccc3nc(-c4ccco4)c(-c4ccco4)nc3c2)CC1	Scp-1 inhibitor 67.3, LMPTP block 79.9, STEP inh 68.5, DNMT1 block 112.7, SUMO1 PPI mod 106.1
O=C(O)C1SCCN1S(=O)(=O)c1ccc(N=NN2CCOCC2)cc1 (stereo not given)	none
O=C(c1cc(C2CCCCN2S(=O)(=O)c2cccs2)on1)N1CCOCC1 (stereo not given)	SUMO1 PPI mod 43.9 (no result: Scp-1 inhibitor, GRK2 aptamer HTS)
COc1cccc(N(C(=O)Cn2nnc(-c3ccc(F)cc3)n2)C(C(=O)NCC2CCCO2)c2ccc(Cl)cc2)c1 (stereo not given)	none
O=c1nc2s/c(=C\c3ccco3)c(=O)n2nc1Cc1ccc(F)cc1	Scp-1 inhibitor 77.4
CC(OC(=O)/C(C#N)=C/c1ccc(N(C)C)cc1)C(=O)NCc1ccco1 (stereo not given)	DNMT1 block 60.8 (no result: Scp-1 inhibitor)
CCC(=O)OC1(C)C(=O)C2=COC(c3ccc(OC)cc3)=CC2=C(Br)C1=O (stereo not given)	SUMO1 PPI mod 49.9
CCOc1cccc(CNc2ccc(O)cc2)c1OCc1ccc(Cl)cc1Cl	SUMO1 PPI mod 68.2
CCCCN(C(C)=O)c1c(CC)nc2ccc(C(=O)NCc3cccs3)cn12	none (no result: Scp-1 inhibitor, GRK2 aptamer HTS)
Cc1cc(/C=N/NC(=O)C(O)(c2ccccc2)c2ccccc2)c(C)n1-c1cccc(C(=O)O)c1	DNMT1 block 53.9
O=C(Nc1ccc2nc(-c3ccco3)c(-c3ccco3)nc2c1)N1CCCCCC1	Scp-1 inhibitor 88.0, GRK2 aptamer HTS 52.0 (no result: LMPTP block, STEP inh, DNMT1 block, SUMO1 PPI mod)
Cc1nc(N)sc1-c1csc(Nc2ncccn2)n1	STEP inh 64.5, SUMO1 PPI mod 92.8 (no result: GRK2 aptamer HTS)
CCS(=O)(=O)C1=NN2C(=N)/C(=C\c3ccc(OS(=O)(=O)c4ccccc4)c(OC)c3)C(=O)N=C2S1	GRK2 aptamer HTS 41.0 (no result: Scp-1 inhibitor, LMPTP block, STEP inh, DNMT1 block, SUMO1 PPI mod)
COC1=C(Br)C(=O)c2ncccc2C1=O	DNMT1 block 91.4, SUMO1 PPI mod 48.5 (no result: GRK2 aptamer HTS)
Nc1ccc2ncccc2c1N	SUMO1 PPI mod 44.6
CCC(C)[C@H](NC(=O)Nc1ccccc1F)C(=O)OC (stereo not given in full)	none
CCCCCc1cc(=O)c2ccccc2o1	none
COc1ccccc1C(CNC(=O)c1ccc(S(=O)(=O)N2CCCCC2)cc1)N(C)C (stereo not given)	none
O=S(c1cc(Cl)cc(Cl)c1O)c1cc(Cl)cc(Cl)c1O	SUMO1 PPI mod 43.2 (no result: Scp-1 inhibitor, STEP inh, DNMT1 block, GRK2 aptamer HTS)
O=c1c2c3nc4ccccc4nc3n(/N=C/c3ccco3)c2ncn1CCC1=CCCCC1	Scp-1 inhibitor 88.0
N#Cc1c(NC(=O)c2ccccc2Cl)n(Cc2ccccc2)c2nc3ccccc3nc12	DNMT1 block 53.6, SUMO1 PPI mod 56.5
Cc1cccc(C)c1NC(=O)CSCC(=O)c1ccc(O)c(O)c1	LMPTP block 48.5
Oc1c(CN2CCOCC2)cc(CN2CCOCC2)c(O)c1O	DNMT1 block 57.5 (no result: GRK2 aptamer HTS)
Cc1cc(-c2csc(NC(=O)c3ccc(=O)[nH]c3)n2)c(C)n1Cc1ccco1	LMPTP block 62.7, DNMT1 block 74.3, SUMO1 PPI mod 78.1
N#Cc1cccc(NC(=O)c2cc(C3CCCCN3C(=O)CCCc3ccccc3)on2)c1 (stereo not given)	none (no result: Scp-1 inhibitor, GRK2 aptamer HTS)
O=C(CSc1nnc2ccc(-c3ccco3)nn12)Nc1ccccc1F	LMPTP block 52.9 (no result: GRK2 aptamer HTS)
CCC(C)NC(=O)CSc1nnc(-c2cc(OC)c(OC)c(OC)c2)c(-c2cc(OC)c(OC)c(OC)c2)n1 (stereo not given)	none
CC(=O)Nc1cccc(Nc2cnccn2)c1	none (no result: Scp-1 inhibitor, GRK2 aptamer HTS)
O=C(CSc1ccccc1)NCC1(N2CCOCC2)CCCCC1	none
N=C(N)c1ccc(N=Nc2c(O)ccc3c2[nH]c2ccccc23)cc1	DNMT1 block 50.7, SUMO1 PPI mod 129.2 (no result: GRK2 aptamer HTS)
Cc1cccc(N=C2NC(=O)/C(=C/c3cccn3C)S2)c1	none
Cc1ccccc1NC(=O)NNC(=O)CCc1ccccc1	none
CCn1c(/C=C/N(C)c2ccccc2)[n+](CC)c2ccc(Cl)cc21	Scp-1 inhibitor 74.0
COc1ccc(C(=O)/C=C/Nc2cc(C)ccn2)cc1	none
NC(=O)c1ccc(NC(=O)CSC2=Nc3ccccc3C3CC=NN23)cc1 (stereo not given)	SUMO1 PPI mod 47.1
Cc1cc(C)n(-c2nc(NCCO)c3c4c(sc3n2)CCCC4)n1	none
O=C(O)c1ccc(N2Cc3ccccc3C2)cc1O	Scp-1 inhibitor 71.2
C/C(=C\c1ccccc1)C(=O)Nc1ccc(S(=O)(=O)Nc2ncccn2)cc1	none
C[n+]1c(/C=C/c2ccc3c(c2)OCO3)ccc2ccccc21	Scp-1 inhibitor 105.1
Cc1cc(C)n(C(C)Sc2ccccc2)n1 (stereo not given)	none
Cc1nc2ccc(C(=O)N/N=C/c3cc([N+](=O)[O-])ccc3O)cc2[nH]1	STEP inh 48.8
O=C(Cn1nnc(-c2ccccc2)n1)NNC(=O)c1ccccc1	none
Cc1ccc(S(=O)(=O)N2CCCCC2)cc1NC(=O)C1CCC1	none
Cc1ccc(S(=O)(=O)/N=C2/C=C(Sc3ncn[nH]3)C(=O)c3ccccc32)cc1	DNMT1 block 76.6, SUMO1 PPI mod 92.8
Cc1c(F)cccc1NC(=O)CCC(=O)O	none
O=c1c2ccccc2sn1-c1ccccc1	Scp-1 inhibitor 65.4
COc1ccc(N=C2S/C(=C\c3ccc(OCC(=O)O)cc3)C(=O)N2CCc2c[nH]c3ccccc23)cc1	STEP inh 96.4, SUMO1 PPI mod 97.9 (no result: GRK2 aptamer HTS)
COc1ccc(Cn2c(-c3ccccc3C)nc3c(c(=O)c4ccccc4n3C)c2=O)cc1	none
COC(=O)c1ccc2c(c1)C(=O)/C(=C/c1ccc(O)cc1)O2	SUMO1 PPI mod 47.1
CCOC(=O)N1CCC(N(CCN(C)C)C(=S)Nc2cc(C)ccc2C)CC1	none
O=C(CN1CCc2ccccc2C1)NCC(=O)Nc1ccc(F)cc1	none
COc1ccc(S(=O)(=O)NCc2cccnc2)cc1NC(=O)c1ccccc1C	DNMT1 block 53.5 (no result: GRK2 aptamer HTS)
Cn1nc(CC(=O)NCc2ccc(F)cc2)c2ccccc2c1=O	SUMO1 PPI mod 46.1
Cc1nc2ccc(C(=O)N/N=C/c3ccccc3O)cc2[nH]1	none
C#CCn1cc(C=C2C(=O)c3ccccc3C2=O)c2ccccc21	DNMT1 block 59.6 (no result: GRK2 aptamer HTS)
OC1(c2cccc(C(F)(F)F)c2)CCN(Cc2nnnn2CCc2ccccc2)CC1	none
S=C1NCN(Cc2ccco2)CN1	none
O=C(O)CN1CCN(Cc2ccc(F)cc2Cl)C1=O	none
Cc1cc(NS(=O)(=O)c2ccc(NC(=O)c3cc(-c4cccnc4)nc4ccc(Cl)cc34)cc2)no1	none
Cc1ccc(C)c(SCC(=O)NC2CCS(=O)(=O)C2)c1 (stereo not given)	none (no result: GRK2 aptamer HTS)
